Measurements published in ChEMBL document CHEMBL2417507, “Synthesis and bioevaluation of some new isoniazid derivatives” (Bioorg Med Chem, 2013).
Values after ≈ are worked out from the molar mass of the structure shown. Active and inactive are the calls of the source. No cut-off for these calls is given here.

Legend:
HCT-8 [1] = experiment: Cytotoxicity against human HCT8 cells at 25 ug/mL after 24 hrs by trypan blue exclusion assay; format: cell-based; conditions: hct-8, 24 h
Outline: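 HCT8 cells (3 × 10^5 per 3.5-cm well) treated 24 h, then trypsinised, spun and resuspended in PBS. Suspension mixed 1:1 with 0.4% trypan blue for 1 min and viable/non-viable cells counted on a haemocytometer. Each experiment repeated three times.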

HCT-8 [2] = experiment: Cell cycle arrest in human HCT8 cells assessed as accumulation at G2/M phase at 12.5 ug/mL after 24 hrs by propidium iodide staining-based flow cytometric analysis (reference value: 13.83%); format: ADME; conditions: hct-8, 24 h
HCT-8 [3] = experiment: Cell cycle arrest in human HCT8 cells assessed as accumulation at S phase at 12.5 ug/mL after 24 hrs by propidium iodide staining-based flow cytometric analysis (reference value: 39.43%); format: ADME; conditions: hct-8, 24 h
HCT-8 [4] = experiment: Cell cycle arrest in human HCT8 cells assessed as accumulation at G0/G1 phase at 12.5 ug/mL after 24 hrs by propidium iodide staining-based flow cytometric analysis (reference value: 46.43%); format: ADME; conditions: hct-8, 24 h
[5] = Induction of apoptosis in human HCT8 cells assessed as viable cells at 25 ug/mL after 24 hrs by Annexin V-FITC and propidium iodide staining-based flow cytometric analysis (reference value: 87.7%); format: cell-based, HCT-8; conditions: read-out: Activity
HCT-8 [6] = experiment: Induction of apoptosis in human HCT8 cells assessed as early apoptotic cells at 25 ug/mL after 24 hrs by Annexin V-FITC and propidium iodide staining-based flow cytometric analysis (reference value: 1.57%); format: cell-based; conditions: hct-8, 24 h
HCT-8 [7] = experiment: Induction of apoptosis in human HCT8 cells assessed as late apoptotic cells at 25 ug/mL after 24 hrs by Annexin V-FITC and propidium iodide staining-based flow cytometric analysis (reference value: 2.97%); format: cell-based; conditions: hct-8, 24 h
HCT-8 [8] = experiment: Induction of apoptosis in human HCT8 cells assessed as necrotic cells at 25 ug/mL after 24 hrs by Annexin V-FITC and propidium iodide staining-based flow cytometric analysis (reference value: 7.73%); format: cell-based; conditions: hct-8, 24 h
Acinetobacter baumannii [9] = experiment: Antibacterial activity against Acinetobacter baumannii 247 assessed as growth inhibition at 1 mg/mL after 24 hrs by agar-disk diffusion technique; format: functional, organism-based
Outline: (§1)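 Agar-disk diffusion, adapted: plates seeded with 0.5 McFarland suspension prepared from 24 h cultures; 5 µL of a 1 mg/mL compound solution spotted onto the seeded solid medium; incubated 24 h at 37 °C. Stocks made in DMSO.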

Acinetobacter baumannii [10] = experiment: Antibacterial activity against Acinetobacter baumannii 192 assessed as growth inhibition at 1 mg/mL after 24 hrs by agar-disk diffusion technique; format: functional, organism-based; outline: as §1
Acinetobacter baumannii [11] = experiment: Antibacterial activity against Acinetobacter baumannii 136 assessed as growth inhibition at 1 mg/mL after 24 hrs by agar-disk diffusion technique; format: functional, organism-based; outline: as §1
Acinetobacter baumannii [12] = experiment: Antibacterial activity against Acinetobacter baumannii 135 assessed as growth inhibition at 1 mg/mL after 24 hrs by agar-disk diffusion technique; format: functional, organism-based; outline: as §1
Acinetobacter baumannii [13] = experiment: Antibacterial activity against Acinetobacter baumannii 125 assessed as growth inhibition at 1 mg/mL after 24 hrs by agar-disk diffusion technique; format: functional, organism-based; outline: as §1
Acinetobacter baumannii [14] = experiment: Antibacterial activity against Acinetobacter baumannii 122 assessed as growth inhibition at 1 mg/mL after 24 hrs by agar-disk diffusion technique; format: functional, organism-based; outline: as §1
Enterococcus faecalis = experiment: Antibacterial activity against Enterococcus faecalis 2920 assessed as growth inhibition at 1 mg/mL after 24 hrs by agar-disk diffusion technique; format: functional, organism-based; outline: as §1
Pseudomonas putida = experiment: Antibacterial activity against Pseudomonas putida 160 assessed as growth inhibition at 1 mg/mL after 24 hrs by agar-disk diffusion technique; format: functional, organism-based; outline: as §1
Pseudomonas aeruginosa [15] = experiment: Antibacterial activity against Pseudomonas aeruginosa 1144 assessed as growth inhibition at 1 mg/mL after 24 hrs by agar-disk diffusion technique; format: functional, organism-based; outline: as §1
Pseudomonas aeruginosa [16] = experiment: Antibacterial activity against Pseudomonas aeruginosa 165 assessed as growth inhibition at 1 mg/mL after 24 hrs by agar-disk diffusion technique; format: functional, organism-based; outline: as §1
Pseudomonas aeruginosa [17] = experiment: Antibacterial activity against Pseudomonas aeruginosa ATCC 27853 assessed as growth inhibition at 1 mg/mL after 24 hrs by agar-disk diffusion technique; format: functional, organism-based; outline: as §1
Klebsiella pneumoniae = experiment: Antibacterial activity against Klebsiella pneumoniae 1756 assessed as growth inhibition at 1 mg/mL after 24 hrs by agar-disk diffusion technique; format: functional, organism-based; outline: as §1
Escherichia coli = experiment: Antibacterial activity against Escherichia coli 1777 assessed as growth inhibition at 1 mg/mL after 24 hrs by agar-disk diffusion technique; format: functional, organism-based; outline: as §1
Proteus mirabilis = experiment: Antibacterial activity against Proteus mirabilis 1751 assessed as growth inhibition at 1 mg/mL after 24 hrs by agar-disk diffusion technique; format: functional, organism-based; outline: as §1
Morganella morganii = experiment: Antibacterial activity against Morganella morganii 2810 assessed as growth inhibition at 1 mg/mL after 24 hrs by agar-disk diffusion technique; format: functional, organism-based; outline: as §1
Citrobacter koseri = experiment: Antibacterial activity against Citrobacter koseri 1742 assessed as growth inhibition at 1 mg/mL after 24 hrs by agar-disk diffusion technique; format: functional, organism-based; outline: as §1
Enterobacter cloacae = experiment: Antibacterial activity against Enterobacter cloacae 1845 assessed as growth inhibition at 1 mg/mL after 24 hrs by agar-disk diffusion technique; format: functional, organism-based; outline: as §1
Staphylococcus aureus = experiment: Antibacterial activity against Staphylococcus aureus assessed as growth inhibition at 1 mg/mL after 24 hrs by agar-disk diffusion technique; format: functional, organism-based; outline: as §1
Staphylococcus hominis = experiment: Antibacterial activity against Staphylococcus hominis 1813 assessed as growth inhibition at 1 mg/mL after 24 hrs by agar-disk diffusion technique; format: functional, organism-based; outline: as §1
[18] = test system: Mycobacterium tuberculosis; experiment: Antimycobacterial activity against Mycobacterium tuberculosis after 8 days by micro plate Alamar Blue assay; format: functional; conditions: 192 h
Outline: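 Clinical M. tuberculosis strain grown in Middlebrook 7H9 broth. Compounds were dissolved in DMSO and serially diluted twofold on the plate, final 25 to 0.012 µg/mL. Plates were sealed and held 8 days at 37 °C. Alamar Blue with 10% Tween 80 (1:1) was then added for another 24 h at 37 °C. MIC was the lowest concentration preventing the blue-to-pink change.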

[19] = test system: Radical scavenging activity; experiment: Antioxidant activity assessed as DPPH radical scavenging activity at 0.1 mg/mL after 30 mins under dark conditions by spectrophotometric analysis relative to control; format: functional
Outline: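 Compounds dissolved in methanol at 0.1 mg/mL; 0.2 mL mixed with 1.8 mL of 2 × 10^-4 M DPPH in methanol and kept in the dark 30 min. Absorbance read at 517 nm. The blank was DPPH plus methanol. TAC (%) = (Abs initial − Abs 30 min)/Abs initial × 100.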

NC(S)(/C=C/c1ccc(Cl)cc1)NNC(=O)c1ccncc1 (centres undefined)
Activity (HCT-8 [1]): Toxic | Activity (HCT-8 [2]): 15.59% | Activity (HCT-8 [3]): 29.41% | Activity (HCT-8 [4]): 52.35% | viability at 24 h, 25 ug/mL [5]: 55.4% | Activity (HCT-8 [6]): 1.63% | Activity (HCT-8 [7]): 19.3% | Activity (HCT-8 [8]): 23.7% | growth inhibition (GI) (Acinetobacter baumannii [9]): Active | growth inhibition (GI) (Acinetobacter baumannii [10]): Active | growth inhibition (GI) (Acinetobacter baumannii [11]): Active | growth inhibition (GI) (Acinetobacter baumannii [12]): Active | growth inhibition (GI) (Acinetobacter baumannii [13]): Active | growth inhibition (GI) (Acinetobacter baumannii [14]): Active | growth inhibition (GI) (Enterococcus faecalis): Active | growth inhibition (GI) (Pseudomonas putida): Active | growth inhibition (GI) (Pseudomonas aeruginosa [15]): Active | growth inhibition (GI) (Pseudomonas aeruginosa [16]): Active | growth inhibition (GI) (Pseudomonas aeruginosa [17]): Active | growth inhibition (GI) (Klebsiella pneumoniae): Active | growth inhibition (GI) (Escherichia coli): Active | growth inhibition (GI) (Proteus mirabilis): Active | growth inhibition (GI) (Morganella morganii): Active | growth inhibition (GI) (Citrobacter koseri): Active | growth inhibition (GI) (Enterobacter cloacae): Active | growth inhibition (GI) (Staphylococcus aureus): Active | growth inhibition (GI) (Staphylococcus hominis): Active | MIC [18]: 6.25 µg/mL (≈ 18.7 µM) | TAC [19]: 25.7%
